Source: ChEMBL document CHEMBL1153263, “3-Acrylamide-4-aryloxyindoles: synthesis, biological evaluation and metabolic stability of potent and selective EP3 receptor antagonists” (Bioorg Med Chem Lett, 2009)

How the values were obtained:
[1] = target: T1, Prostaglandin E2 receptor EP3 subtype (Homo sapiens, UniProt P43115); test: Displacement of [3H]PGE2 from human EP3 receptor at 20 uM in presence of normal buffer
T1 sequence (P43115 whole entry): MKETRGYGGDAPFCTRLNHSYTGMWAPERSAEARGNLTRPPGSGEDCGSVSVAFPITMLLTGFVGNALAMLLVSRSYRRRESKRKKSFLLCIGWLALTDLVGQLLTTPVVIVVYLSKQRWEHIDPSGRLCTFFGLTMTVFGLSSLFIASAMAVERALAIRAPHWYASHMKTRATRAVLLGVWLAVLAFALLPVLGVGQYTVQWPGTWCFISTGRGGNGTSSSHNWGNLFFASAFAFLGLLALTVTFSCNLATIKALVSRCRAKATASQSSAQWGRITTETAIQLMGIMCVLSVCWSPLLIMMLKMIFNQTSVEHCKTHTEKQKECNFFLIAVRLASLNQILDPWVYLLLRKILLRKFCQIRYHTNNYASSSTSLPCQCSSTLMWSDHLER

[2] = target: T1, Prostaglandin E2 receptor EP3 subtype; test: Displacement of [3H]PGE2 from human EP3 receptor at 20 uM in presence of 10% human serum
[3] = target: T2, Prostaglandin E2 receptor EP3 subtype (Homo sapiens) (UniProt P43115); test: Ratio IC50 for human EP3 receptor in presence of human serum to IC50 for human EP3 in absence of human serum
T2 sequence (whole entry): T1 sequence (P43115 whole entry)

[4] = target: T3, Prostaglandin E2 receptor EP1 subtype (Homo sapiens, UniProt P34995); test: Displacement of radioligand from EP1 receptor
T3 sequence (P34995 whole entry): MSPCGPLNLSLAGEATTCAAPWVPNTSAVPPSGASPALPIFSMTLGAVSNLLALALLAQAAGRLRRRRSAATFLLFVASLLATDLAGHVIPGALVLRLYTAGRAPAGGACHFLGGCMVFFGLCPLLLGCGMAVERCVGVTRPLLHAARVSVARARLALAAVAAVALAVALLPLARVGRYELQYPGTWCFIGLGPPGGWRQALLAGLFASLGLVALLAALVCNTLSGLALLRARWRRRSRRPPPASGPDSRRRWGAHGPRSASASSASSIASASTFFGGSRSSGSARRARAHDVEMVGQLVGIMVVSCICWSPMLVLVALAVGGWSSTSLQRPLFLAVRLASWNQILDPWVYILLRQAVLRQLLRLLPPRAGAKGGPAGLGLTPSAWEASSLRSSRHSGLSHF

[5] = target: Prostaglandin E2 receptor EP4 subtype (Homo sapiens, UniProt P35408); test: Displacement of radioligand from EP4 receptor
Sequence of Prostaglandin E2 receptor EP4 subtype (P35408 whole entry): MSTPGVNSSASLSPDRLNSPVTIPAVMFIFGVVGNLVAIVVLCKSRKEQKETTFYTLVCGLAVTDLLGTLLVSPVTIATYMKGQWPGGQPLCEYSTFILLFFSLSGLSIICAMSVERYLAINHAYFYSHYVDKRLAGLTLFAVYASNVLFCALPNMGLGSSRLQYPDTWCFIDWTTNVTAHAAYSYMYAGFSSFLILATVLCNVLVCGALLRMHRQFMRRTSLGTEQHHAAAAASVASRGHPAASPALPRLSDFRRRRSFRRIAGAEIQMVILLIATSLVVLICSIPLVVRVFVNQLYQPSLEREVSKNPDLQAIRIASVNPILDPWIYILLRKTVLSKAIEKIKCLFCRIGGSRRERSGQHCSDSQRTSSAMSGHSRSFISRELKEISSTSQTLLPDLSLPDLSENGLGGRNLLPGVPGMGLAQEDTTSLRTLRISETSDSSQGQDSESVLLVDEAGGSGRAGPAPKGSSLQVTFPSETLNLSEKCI

[6] = target: Prostaglandin F2-alpha receptor (Homo sapiens, UniProt P43088); test: Displacement of radioligand from FP receptor
Sequence of Prostaglandin F2-alpha receptor (P43088 whole entry): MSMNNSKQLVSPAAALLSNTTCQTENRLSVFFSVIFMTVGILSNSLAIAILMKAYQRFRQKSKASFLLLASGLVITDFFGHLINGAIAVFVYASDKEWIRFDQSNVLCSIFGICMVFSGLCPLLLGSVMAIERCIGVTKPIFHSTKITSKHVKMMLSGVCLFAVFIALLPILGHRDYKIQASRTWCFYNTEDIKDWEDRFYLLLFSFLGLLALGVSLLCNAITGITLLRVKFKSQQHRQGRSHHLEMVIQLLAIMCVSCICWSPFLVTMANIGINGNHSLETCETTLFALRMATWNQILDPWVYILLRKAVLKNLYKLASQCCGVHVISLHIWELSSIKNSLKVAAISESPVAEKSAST

[7] = target: Prostaglandin E2 receptor EP2 subtype (Homo sapiens, UniProt P43116); test: Displacement of radioligand from EP2 receptor
Sequence of Prostaglandin E2 receptor EP2 subtype (P43116 whole entry): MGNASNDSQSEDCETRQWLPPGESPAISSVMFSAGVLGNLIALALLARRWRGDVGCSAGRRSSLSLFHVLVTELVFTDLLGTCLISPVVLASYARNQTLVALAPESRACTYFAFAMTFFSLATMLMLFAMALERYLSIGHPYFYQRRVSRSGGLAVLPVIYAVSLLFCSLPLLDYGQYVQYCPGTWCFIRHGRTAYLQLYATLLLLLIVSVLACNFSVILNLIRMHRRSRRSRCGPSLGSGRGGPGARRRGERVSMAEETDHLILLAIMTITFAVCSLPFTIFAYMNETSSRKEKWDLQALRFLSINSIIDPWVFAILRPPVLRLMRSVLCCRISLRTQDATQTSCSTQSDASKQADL

[8] = Metabolic stability in human liver microsome assessed as compound remaining at 5 uM after 30 mins; assay type: ADME; conditions: liver microsomes, read-out: Stability
In short: (§1)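 Liver microsomes at 0.8 mg/mL protein incubated with compound at 5 µM. Percent parent remaining after 30 min measured by LC–MS/MS.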

[9] = Metabolic stability in rat liver microsome assessed as compound remaining at 5 uM after 30 mins; assay type: ADME; conditions: liver microsomes, read-out: Stability; in short: as §1
[10] = Metabolic stability in dog liver microsome assessed as compound remaining at 5 uM after 30 mins; assay type: ADME, Canis lupus familiaris; conditions: liver microsomes, read-out: Stability; in short: as §1
Prostacyclin receptor = Prostacyclin receptor (Homo sapiens, UniProt P43119); test: Displacement of radioligand from IP receptor
Sequence of Prostacyclin receptor (P43119 whole entry): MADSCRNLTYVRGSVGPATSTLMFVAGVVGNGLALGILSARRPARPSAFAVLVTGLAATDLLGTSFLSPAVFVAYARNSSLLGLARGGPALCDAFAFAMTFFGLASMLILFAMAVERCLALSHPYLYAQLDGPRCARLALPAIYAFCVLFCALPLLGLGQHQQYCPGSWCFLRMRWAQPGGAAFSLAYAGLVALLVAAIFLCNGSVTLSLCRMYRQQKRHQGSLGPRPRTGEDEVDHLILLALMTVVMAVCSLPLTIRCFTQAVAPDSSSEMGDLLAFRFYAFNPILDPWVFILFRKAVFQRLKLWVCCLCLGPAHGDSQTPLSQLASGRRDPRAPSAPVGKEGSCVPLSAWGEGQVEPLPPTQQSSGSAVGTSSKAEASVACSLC

Row | Structure (SMILES) | IC50 [1] | IC50 [2] | Ratio IC50 [3] | also measured
1 | Cn1cc(/C=C/C(=O)NS(=O)(=O)c2ccc(F)c(F)c2)c2c(Oc3ccc(Cl)cc3)cccc21 | 27.3 nM | 776 nM | 28.4 | –
2 | Cn1cc(/C=C/C(=O)NS(=O)(=O)c2cc(F)c(F)cc2F)c2c(Oc3ccc(Cl)c(F)c3)cccc21 | 6.7 nM | 53.9 nM | 8 | IC50 [4]: 1370 nM; IC50 [5]: 10000 nM; IC50 [6]: 2230 nM; IC50 [7]: 10000 nM
3 | Cn1cc(/C=C/C(=O)NS(=O)(=O)c2cc(F)c(F)cc2F)c2c(Oc3cnc4ccccc4n3)cccc21 | 7.2 nM | 128 nM | 17.7 | –
4 | Cn1cc(/C=C/C(=O)NS(=O)(=O)c2ccc(F)c(F)c2)c2c(Oc3ccc(Cl)c(Cl)c3)cccc21 | 12.4 nM | 50.8 nM | 4.1 | remaining at 0.5 h, 5 µM [8]: 58.8%; IC50 [4]: > 10000 nM; IC50 [5]: 20400 nM; IC50 [6]: 2400 nM; IC50 [7]: 4200 nM; remaining at 0.5 h, 5 µM [9]: 14.9%
5 | Cn1cc(/C=C/C(=O)NS(=O)(=O)c2ccc(F)c(F)c2)c2c(Oc3ccc(F)cc3Cl)cccc21 | 13.8 nM | 146 nM | 10.5 | –
6 | Cn1cc(/C=C/C(=O)NS(=O)(=O)c2ccc(Cl)cc2)c2c(Oc3ccc4ccccc4c3)cccc21 | 21.9 nM | 1100 nM | 50.2 | –
7 | Cn1cc(/C=C/C(=O)NS(=O)(=O)c2cccc(F)c2)c2c(Oc3ccc4ccccc4c3)cccc21 | 17.5 nM | 116 nM | 6.6 | –
8 | Cn1cc(/C=C/C(=O)NS(=O)(=O)c2cc(F)c(F)cc2F)c2c(Oc3ccc(F)cc3Cl)cccc21 | 18.1 nM | 316 nM | 17.5 | –
9 | Cn1cc(/C=C/C(=O)NS(=O)(=O)c2ccc(Cl)cc2Cl)c2c(Oc3ccc4ccccc4c3)cccc21 | 54.1 nM | 1540 nM | 28.5 | –
10 | Cn1cc(/C=C/C(=O)NS(=O)(=O)c2cc(Cl)cc(Cl)c2)c2c(Oc3ccc4ccccc4c3)cccc21 | 8.7 nM | 321 nM | 37 | –
11 | COc1ccc(S(=O)(=O)NC(=O)/C=C/c2cn(C)c3cccc(Oc4ccc5ccccc5c4)c23)cc1 | 101 nM | – | – | –
12 | Cn1cc(/C=C/C(=O)NS(=O)(=O)c2ccccc2F)c2c(Oc3ccc4ccccc4c3)cccc21 | 11.9 nM | 646 nM | 54.3 | –
13 | Cn1cc(/C=C/C(=O)NS(=O)(=O)c2cc(F)c(F)cc2F)c2c(Oc3ccc(F)c(Cl)c3)cccc21 | 9.7 nM | 61.1 nM | 6.3 | IC50 [4]: > 10000 nM; IC50 [5]: > 10000 nM; IC50 [6]: 3160 nM; IC50 [7]: > 10000 nM
14 | Cn1cc(/C=C/C(=O)NS(=O)(=O)c2ccc(F)c(F)c2)c2c(Oc3ccc(Cl)c(F)c3)cccc21 | 23.4 nM | 612 nM | 26.3 | –
15 | Cn1cc(/C=C/C(=O)NS(=O)(=O)c2ccc(F)c(F)c2)c2c(Oc3ccc(F)cc3F)cccc21 | 18.5 nM | – | – | –
16 | Cn1cc(/C=C/C(=O)NS(=O)(=O)c2cccc(Cl)c2)c2c(Oc3ccc4ccccc4c3)cccc21 | 15.7 nM | 35 nM | 2.2 | remaining at 0.5 h, 5 µM [8]: 79%; remaining at 0.5 h, 5 µM [10]: 80.6%; remaining at 0.5 h, 5 µM [9]: 33.3%
17 | Cn1cc(/C=C/C(=O)NS(=O)(=O)c2ccc(F)cc2)c2c(Oc3ccc4ccccc4c3)cccc21 | 9.4 nM | 182 nM | 19.4 | –
18 | Cn1cc(/C=C/C(=O)NS(=O)(=O)c2ccc(F)c(F)c2)c2c(Oc3ccc(F)c(Cl)c3)cccc21 | 26.9 nM | 81.5 nM | 3 | remaining at 0.5 h, 5 µM [8]: 91.5%; IC50 [5]: > 10000 nM; IC50 [6]: 1820 nM; IC50 [7]: > 10000 nM; IC50 (Prostacyclin receptor): 4100 nM; remaining at 0.5 h, 5 µM [9]: 32%
19 | Cn1cc(/C=C/C(=O)NS(=O)(=O)c2cc(F)cc(F)c2)c2c(Oc3ccc4ccccc4c3)cccc21 | 44.9 nM | 157 nM | 3.5 | –
20 | Cn1cc(/C=C/C(=O)NS(=O)(=O)c2ccccc2Cl)c2c(Oc3ccc4ccccc4c3)cccc21 | 18.4 nM | 1680 nM | 91.3 | –
21 | Cn1cc(/C=C/C(=O)NS(=O)(=O)c2ccc(F)c(F)c2)c2c(Oc3ccc(Cl)cc3F)cccc21 | 7.2 nM | 124 nM | 17.2 | remaining at 0.5 h, 5 µM [8]: 113%; IC50 [4]: > 10000 nM; IC50 [5]: > 10000 nM; IC50 [6]: 3190 nM; IC50 [7]: > 10000 nM; IC50 (Prostacyclin receptor): > 10000 nM; remaining at 0.5 h, 5 µM [9]: 40%
22 | Cn1cc(/C=C/C(=O)NS(=O)(=O)c2cc(F)c(F)cc2F)c2c(Oc3ccc(F)cc3F)cccc21 | 84.8 nM | – | – | –
23 | Cn1cc(/C=C/C(=O)NS(=O)(=O)c2cc(F)ccc2F)c2c(Oc3ccc4ccccc4c3)cccc21 | 6.5 nM | 157 nM | 24.3 | –
24 | Cn1cc(/C=C/C(=O)NS(=O)(=O)c2cc(F)c(F)cc2F)c2c(Oc3ccc4ncccc4c3)cccc21 | 8.5 nM | 168 nM | 19.8 | –
25 | Cn1cc(/C=C/C(=O)NS(=O)(=O)c2ccc(Cl)c(Cl)c2)c2c(Oc3ccc4ccccc4c3)cccc21 | 11.8 nM | 92.9 nM | 7.8 | –

Compounds with a lower IC50 [1], results first:

Row | IC50 [1] | IC50 [2] | Ratio IC50 [3] | Structure (SMILES) | also measured
26 | 4.4 nM | 156 nM | 35.6 | Cn1cc(/C=C/C(=O)NS(=O)(=O)c2cc(F)c(F)cc2F)c2c(Oc3ccc(Cl)cc3F)cccc21 | –
27 | 3.5 nM | 115 nM | 32.7 | Cn1cc(/C=C/C(=O)NS(=O)(=O)c2ccc(F)cc2F)c2c(Oc3ccc4ccccc4c3)cccc21 | –
28 | 4.6 nM | 89.6 nM | 19.4 | Cn1cc(/C=C/C(=O)NS(=O)(=O)c2cc(Cl)c(Cl)s2)c2c(Oc3ccc4ccccc4c3)cccc21 | –
29 | 3 nM | 393 nM | 132 | Cn1cc(/C=C/C(=O)NS(=O)(=O)c2cc(F)c(F)cc2F)c2c(Oc3ccc(Cl)cc3)cccc21 | –
30 | 4.7 nM | 196 nM | 41.9 | Cn1cc(/C=C/C(=O)NS(=O)(=O)c2ccc(F)c(F)c2)c2c(Oc3ccc(F)c(F)c3)cccc21 | –
31 | 5.1 nM | – | – | Cn1cc(/C=C/C(=O)NS(=O)(=O)c2c(F)c(F)c(F)c(F)c2F)c2c(Oc3ccc4ccccc4c3)cccc21 | –
32 | 4.4 nM | – | – | COc1cccc(Oc2cccc3c2c(/C=C/C(=O)NS(=O)(=O)c2ccc(F)c(F)c2)cn3C)c1 | –
33 | 5.1 nM | – | – | COc1cccc(Oc2cccc3c2c(/C=C/C(=O)NS(=O)(=O)c2cc(F)c(F)cc2F)cn3C)c1 | –
34 | 2.6 nM | 45.2 nM | 17.1 | Cn1cc(/C=C/C(=O)NS(=O)(=O)c2cc(F)c(F)cc2F)c2c(Oc3ccc(Cl)c(Cl)c3)cccc21 | IC50 [4]: 5320 nM; IC50 [5]: 13000 nM; IC50 [6]: 4640 nM; IC50 [7]: 7680 nM
35 | 5.9 nM | 710 nM | 121 | Cn1cc(/C=C/C(=O)NS(=O)(=O)c2c(F)cccc2F)c2c(Oc3ccc4ccccc4c3)cccc21 | –
36 | 3.8 nM | 209 nM | 55 | Cn1cc(/C=C/C(=O)NS(=O)(=O)c2cc(F)c(F)cc2F)c2c(Oc3ccc(F)c(F)c3)cccc21 | –
37 | 6.1 nM | 217 nM | 35.3 | Cn1cc(/C=C/C(=O)NS(=O)(=O)c2ccc(F)c(F)c2)c2c(Oc3cnc4ccccc4n3)cccc21 | –
38 | 1.9 nM | 130 nM | 68.7 | Cn1cc(/C=C/C(=O)NS(=O)(=O)c2ccc(F)c(F)c2)c2c(Oc3ccc4ncccc4c3)cccc21 | –
39 | 3.2 nM | 16.7 nM | 5.2 | Cn1cc(/C=C/C(=O)NS(=O)(=O)c2cc(F)c(F)cc2F)c2c(Oc3ccc(Cl)cc3Cl)cccc21 | remaining at 0.5 h, 5 µM [8]: 74.7%; IC50 [5]: > 10000 nM; IC50 [6]: 3570 nM; IC50 [7]: 9300 nM; remaining at 0.5 h, 5 µM [9]: 39.1%
